# CSN inh: CSN deneddylation inhibition. Q92905. Purified CSN, SCF-Nedd8-OG deneddylation, fluorescence polarization. inhibition, % at 12.5 µM. 360,000 tested, 0.38% active. AID 651999;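 active = pattern-corrected inhibition above about 35%, with an unprinted fluorescence ratio check between 0.5 and 1.5, limit read from the data, passing the limit was not always enough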;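 note: 0% = enzyme with substrate and 100% = substrate without enzyme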
#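 Assay system: Purified human Csn5 enzyme expressed in HEK293T cells | Amount: Enzyme 0.24 nM | Measured by: Fluorescence polarization readout | Medium: Tris/NaCl/DTT buffer, pH 7.5 | Compound dosing: One concentration, 12.5 µM, 0.25% DMSO | Times: 90 min incubation of compound, enzyme and substrate at room temperature | Control set: no-enzyme wells high, enzyme-with-substrate wells low | Read-out: % inhibition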
# TPT1 inh: inhibitors of Candida albicans tRNA 2'-phosphotransferase TPT1. recombinant caTPT1, FP RNA substrate dephosphorylation. inhibition, % at 5 µM. 300,000 tested, 0.81% active. AID 1962;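 active = inhibition above the mean of all tested compounds plus 3 SD, set per screening campaign, cut at about 24% in these data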;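 note: plate controls were DMSO alone for no effect and ferristatin control at 100 nM for full effect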
# HNF4A DNA FP: change in binding of human HNF4 alpha to DNA; P41235; HNF4a-FITC DNA binding, fluorescence polarization, 1 h; activity change, % at 10 µM; 360,000 tested, 0.3% active; in the data active = activity change above about 30%, passing the limit was not always enough
# Rtt109 Vps75: blocks Candida albicans Rtt109/Vps75 acetyltransferase activity; Q5AAJ8; purified Rtt109/Vps75, ThioGlo CoA-SH fluorescence, 4 h; inhibition, % at 34.9 µM; 330,000 tested, 0.16% active;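 active = inhibition of at least 50% in every replicate; inconclusive = best replicate reaches 50% inhibition but some replicates fall short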
# Target sequence (Q5AAJ8 whole entry, looked up): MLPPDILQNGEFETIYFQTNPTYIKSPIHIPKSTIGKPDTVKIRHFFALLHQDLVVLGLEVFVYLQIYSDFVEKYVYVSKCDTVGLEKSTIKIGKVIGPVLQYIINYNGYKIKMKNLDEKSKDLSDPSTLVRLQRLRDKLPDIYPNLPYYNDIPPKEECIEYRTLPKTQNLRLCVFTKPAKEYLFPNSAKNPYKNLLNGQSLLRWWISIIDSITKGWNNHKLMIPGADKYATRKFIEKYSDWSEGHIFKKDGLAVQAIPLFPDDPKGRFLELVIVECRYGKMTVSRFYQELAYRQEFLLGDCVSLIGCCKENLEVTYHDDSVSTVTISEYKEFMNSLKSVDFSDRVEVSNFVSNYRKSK
# TPT1 inh confirm: TPT1 (C. albicans) inhibition, confirmation; inhibition, % at 5 µM; 2,400 tested, 74% active; AID 2149; recombinant caTPT1, fluorescence polarization, RNase T1 coupled; shares compounds with TPT1 inh;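 active = inhibition above the primary screen limit, the mean inhibition of all tested compounds plus 3 SD, cut at about 25% in these data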
# RNase T1 counter: RNase T1 inhibition in TPT1 counter-screen. 2,400 tested, 83% active. inhibition, % at 5 µM. RNase T1 cleavage, fluorescence polarization, 1536-well. shares compounds with TPT1 inh;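 active = inhibition above the solvent-only control well mean plus 3 SD, limit set per screening run, cut at about 23% in these data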;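 note: plate controls were DMSO wells with enzyme for no effect and wells without RNase T1 for full effect; inhibitors block cleavage so intact labeled substrate keeps polarization high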
# Starred values were filed as active, the others as inactive; u = inconclusive; x = no result shown. In the library only some 1.2% were active in any assay of this set; here they are far more common.
SMILES,CSN inh,TPT1 inh,HNF4A DNA FP,Rtt109 Vps75,TPT1 inh confirm,RNase T1 counter
CCN(CC)c1ccc(/C=c2/sc3nnc(-c4ccccc4C)n3c2=O)cc1,-40,109*,24,1,165*,167*
CCN(CC)c1ccc2cc(C#N)c(=O)oc2c1,-12,46*,22,-8,44*,58*
Cc1cc(C)c(S(=O)(=O)N2CCCCC2CCNC(=O)C(=O)NCc2cccnc2)c(C)c1 (centres undefined),-5,3,0,16,x,x
O=C(N/N=C/c1cc(Br)cc(Br)c1O)c1cccc(N2CCCC2=O)c1,0,54*,8,x,68*,73*
Cc1nc(-c2coc3cc(C)c(N=O)c(O)c3/c2=N\N)cs1,2,80*,1,-1,9,15
COc1ccccc1NS(=O)(=O)c1cc([N+](=O)[O-])ccc1N/N=C/c1c[nH]c2ccccc12,22,129*,72*,7,106*,107*
CC(=O)Nc1cccc(NC(=O)Nc2ccc(F)cc2F)c1,2,55*,3,x,2,3
O=C(Nc1nc2c(s1)CN(Cc1ccccc1)CC2)c1c(F)cccc1F,6,24*,27,7,37*,49*
COC(=O)C1=CN(c2ccc3c(c2)OCO3)C(N)=C(C#N)C1c1ccccc1 (centres undefined),4,x,-4,x,x,x
CC1CCN(S(=O)(=O)c2cccc(C(=O)NNC(=O)c3ccco3)c2)CC1,-8,-2,-5,4,x,x
CCCCNc1c(-c2ccc(-c3ccc(C(C)=O)cc3)c(OC)c2)nc2cnccn12,1,26*,12,-3,52*,63*
Cc1cccc(C)c1Cn1c(C)c(C(=O)NCc2ccc([N+](=O)[O-])cc2)sc1=O,-2,x,-4,x,x,x
CN(C)c1ccc(/C=C2\SC(=O)N(CCc3nnc(N)s3)C2=O)cc1,32,100*,97*,45,92*,102*
CN(C)c1ccc(/C=C2\C(=N)N3C(=NC2=O)Sc2cc(S(C)(=O)=O)ccc23)cc1,x,122*,x,x,88*,86*
CCn1c(C)c(C2=CCN(S(=O)(=O)c3ccccc3)CC2)c2ccccc21,10,28*,2,-6,17,29*
COc1cccc(/C=N/NC(=O)c2oc3nc(-c4ccccc4)cc(-c4ccco4)c3c2N)c1,5,82*,39*,2,86*,97*
Cc1ccc(-n2nc3c(N4CCC(C(=O)N5CCN(C)CC5)CC4)nnc(C)c3c2C)cc1,10,14,8,4,x,x
COc1ccc(S(=O)(=O)/N=C2/C=CC(=O)C(C)=C2C)cc1,3,-3,1,1,x,x
O=C(COC(=O)CCN=C1NS(=O)(=O)c2ccccc21)NNC(=O)c1ccc(Cl)cc1,0,x,3,-4,x,x
Cc1nn(C)c(C)c1CCC(=O)N1CCCC(N2CCN(c3ccc(F)cc3)CC2)C1 (centres undefined),1,-2,0,-8,x,x
O=C(N/N=C/c1sc(N2CCOCC2)nc1-c1ccccc1)c1ccc(O)cc1,0,-1,-3,8,x,x
C=CCn1c(C(CCCC)CC(O)COCC(C)C)n[nH]c1=S (centres undefined),6,0,-1,x,x,x
O=C(Nc1cccnc1)C1CCCN(c2ncnc3c2nc2n3CCCCC2)C1 (centres undefined),-3,-5,4,-2,x,x
CCN=C1S/C(=C\c2cn(C(C)=O)nc2-c2ccccc2)C(=O)N1CC,3,-3,-4,x,x,x
C=CCNC(=O)/C(C#N)=C\c1cc(Cl)c(O)c(OCC)c1,0,25*,4,-4,34*,42*
COc1ccc2o/c(=N/NC(=O)c3cccs3)c(C(N)=O)cc2c1,18,52*,15,12,68*,79*
CCCCSc1nc2c(cc1C#N)CCC2,4,-2,-5,0,x,x
CCc1nc2ccc(C(=O)NCCN3CCNC3=O)cn2c1N(CCC(C)C)CCN(C)C,-2,x,-3,x,x,x
N#C/C(=C/c1ccc(-c2cc(C(=O)O)cc(C(=O)O)c2)o1)c1nc2ccccc2s1,x,141*,x,x,141*,133*
CC(C)Cn1c(N)c(C(=O)COC(=O)c2cccn2C)c(=O)n(C)c1=O,2,x,-2,3,x,x

# Screening results as filed in PubChem.
